The source made the active and inactive calls. How the calls were made is not given here.
Experiments:
CCRF-CEM [1] = assay: Inhibition of RNA synthesis in human CCRF-CEM cells assessed as BrU-positive cells at IC50 after 24 hrs by propidium iodide staining-based flow cytometric analysis (reference value: 43.3%); type: functional; design: scale not given: the % may be the effect or the level left
CCRF-CEM [2] = assay: Cell cycle arrest in human CCRF-CEM cells assessed as accumulation at sub-G1 phase at IC50 after 24 hrs by propidium iodide staining-based flow cytometric analysis (reference value: 9.6%); type: functional
[3] = Cytotoxicity against human HuH7 cells infected with Hepatitis C virus subtype 2a; type: cell-based, Huh-7
Hepatitis C virus [4] = assay: Antiviral activity against Hepatitis C virus subtype 2a infected in human HuH7 cells; type: functional, organism-based, Hepacivirus hominis; details: genotype 2a, Huh-7
[5] = Cytotoxicity against human HuH7 cells infected with Hepatitis C virus subtype 1b; type: cell-based, Huh-7
Hepatitis C virus [6] = assay: Antiviral activity against Hepatitis C virus subtype 1b infected in human HuH7 cells; type: functional, organism-based, Hepacivirus hominis; details: genotype 1b, Huh-7
Candida tropicalis = assay: Antifungal activity against Candida tropicalis after 48 hrs; type: functional, organism-based
Pichia kudriavzevii = assay: Antifungal activity against Candida crusei after 48 hrs; type: functional, organism-based
Candida parapsilosis = assay: Antifungal activity against Candida parapsilosis after 48 hrs; type: functional, organism-based
Candida albicans = assay: Antifungal activity against Candida albicans after 48 hrs; type: functional, organism-based
Pseudomonas aeruginosa [7] = assay: Antibacterial activity against multi-resistant Pseudomonas aeruginosa A/16575 after 24 hrs; type: functional, organism-based
Escherichia coli [8] = assay: Antibacterial activity against multi-resistant Escherichia coli C/16702 after 24 hrs; type: functional, organism-based
[9] = system: Staphylococcus haemolyticus; assay: Antibacterial activity against methicillin-resistant Staphylococcus haemolyticus A/16568 after 24 hrs; type: functional, organism-based
Staphylococcus aureus [10] = assay: Antibacterial activity against methicillin-resistant Staphylococcus aureus MRSA 4591 after 24 hrs; type: functional, organism-based
Pseudomonas aeruginosa [11] = assay: Antibacterial activity against Pseudomonas aeruginosa CCM 3955 after 24 hrs; type: functional, organism-based
Escherichia coli [12] = assay: Antibacterial activity against Escherichia coli CCM 3954 after 24 hrs; type: functional, organism-based
Staphylococcus aureus [13] = assay: Antibacterial activity against Staphylococcus aureus CCM 3953 after 24 hrs; type: functional, organism-based
Enterococcus faecalis = assay: Antibacterial activity against Enterococcus faecalis CCM 4224 after 24 hrs; type: functional, organism-based
[14] = Antiproliferative activity against human HeLaS3 cells after 72 hrs by XTT assay; type: functional, cell-based; details: HeLa S3, 72 h
In short: (§1)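 Antiproliferative test on HL-60 promyelocytic leukemia and HeLa S3 cervical carcinoma cells growing in liquid suspension.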

HL-60 = assay: Antiproliferative activity against human HL60 cells after 72 hrs by XTT assay; type: functional, cell-based; details: HL-60, 72 h; in short: as §1
HepG2 = assay: Antiproliferative activity against human HepG2 cells after 72 hrs by XTT assay; type: functional, cell-based; details: HepG2, 72 h
MRC5 = assay: Cytostatic activity against human MRC5 cells after 72 hrs by MTT assay; type: ADME, cell-based; details: MRC5, 72 h
In short: (§2)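 IC50 is the concentration that cuts cell growth by 50%, read by quantitative metabolic MTT staining after a 3-day treatment. The resistant sublines were made by raising the concentration of the cytotoxic drug step by step. CEM-DNR-bulk (daunorubicin-selected) stably overexpresses mrp-1. K562-TAX (paclitaxel-selected) expresses only mdr-1. HCT116p53−/− carries null p53 alleles. BJ and MRC-5 are nonmalignant fibroblasts.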

BJ = assay: Cytostatic activity against human BJ cells after 72 hrs by MTT assay; type: ADME, cell-based; in short: as §2
HCT-116 [15] = assay: Cytostatic activity against p53-deficient human HCT116 cells after 72 hrs by MTT assay; type: functional, cell-based; details: HCT-116, 72 h; in short: as §2
HCT-116 [16] = assay: Cytostatic activity against human HCT116 cells after 72 hrs by MTT assay; type: functional, cell-based; details: HCT-116, 72 h; in short: as §2
A549 = assay: Cytostatic activity against human A549 cells after 72 hrs by MTT assay; type: functional, cell-based; details: A549, 72 h; in short: as §2
K562 [17] = assay: Cytostatic activity against paclitaxel-resistant human K562 cells after 72 hrs by MTT assay; type: functional, cell-based; details: K562, 72 h; in short: as §2
K562 [18] = assay: Cytostatic activity against human K562 cells after 72 hrs by MTT assay; type: functional, cell-based; details: K562, 72 h; in short: as §2
[19] = Cytostatic activity against human CEM-DNR-bulk cells after 72 hrs by MTT assay; type: functional, cell-based; in short: as §2
CCRF-CEM [20] = assay: Cytostatic activity against human CCRF-CEM cells after 72 hrs by MTT assay; type: functional, cell-based; in short: as §2
CCRF-CEM [21] = assay: Mitotic arrest in human CCRF-CEM cells assessed as pH3Ser10-positive cells at IC50 after 24 hrs by propidium iodide staining-based flow cytometric analysis (reference value: 1.4%); type: functional

| SMILES | Activity (CCRF-CEM [1]) [%] | CC50 [3] [nM] | EC50 (Hepatitis C virus [4]) [nM] | CC50 [5] [nM] | EC50 (Hepatitis C virus [6]) [nM] | Activity (Candida tropicalis) | Activity (Pichia kudriavzevii) | Activity (Candida parapsilosis) | Activity (Candida albicans) | Activity (Pseudomonas aeruginosa [7]) | Activity (Escherichia coli [8]) | Activity [9] | Activity (Staphylococcus aureus [10]) | Activity (Pseudomonas aeruginosa [11]) | Activity (Escherichia coli [12]) | Activity (Staphylococcus aureus [13]) | Activity (Enterococcus faecalis) | IC50 [14] [nM] | IC50 (HL-60) [nM] | IC50 (HepG2) [nM] | other results |
| --- | --- | --- | --- | --- | --- | --- | --- | --- | --- | --- | --- | --- | --- | --- | --- | --- | --- | --- | --- | --- | --- |
| CN(C)c1ncnc2c1c(I)cn2[C@@H]1O[C@H](CO)[C@@H](O)[C@H]1O | 4.8 | > 44000 | > 44000 | > 44000 | 690 | inactive | inactive | inactive | inactive | inactive | inactive | inactive | inactive | inactive | inactive | inactive | inactive | 190 | 50 | 13900 | Activity (CCRF-CEM [2]): 9.4%; IC50 (MRC5): 91700 nM; IC50 (BJ): 45700 nM; IC50 (HCT-116 [15]): 120 nM; IC50 (HCT-116 [16]): 90 nM; IC50 (A549): 340 nM; IC50 (K562 [17]): 50 nM; IC50 (K562 [18]): 70 nM; IC50 [19]: 100 nM; IC50 (CCRF-CEM [20]): 1590 nM; Activity (CCRF-CEM [21]): 1.3% |
| C#Cc1cn([C@@H]2O[C@H](CO)[C@@H](O)[C@H]2O)c2ncnc(N(C)C)c12 | 8.6 | > 44000 | 100 | > 44000 | 70 | inactive | inactive | inactive | inactive | inactive | inactive | inactive | inactive | inactive | inactive | inactive | inactive | 810 | 290 | 1320 | Activity (CCRF-CEM [2]): 8.9%; IC50 (MRC5): 36100 nM; IC50 (BJ): 410 nM; IC50 (HCT-116 [15]): 290 nM; IC50 (HCT-116 [16]): 180 nM; IC50 (A549): 390 nM; IC50 (K562 [17]): 260 nM; IC50 (K562 [18]): 110 nM; IC50 [19]: 240 nM; IC50 (CCRF-CEM [20]): 90 nM; Activity (CCRF-CEM [21]): 1.3% |
| CNc1ncnc2c1c(-c1ccco1)cn2[C@@H]1O[C@H](CO)[C@@H](O)[C@H]1O | 1 | > 44000 | 140 | > 44000 | 60 | inactive | inactive | inactive | inactive | inactive | inactive | inactive | inactive | inactive | inactive | inactive | inactive | 5000 | 620 | 850 | IC50 (MRC5): 90800 nM; IC50 (BJ): 5040 nM; IC50 (HCT-116 [15]): 440 nM; IC50 (HCT-116 [16]): 230 nM; IC50 (A549): 2570 nM; IC50 (K562 [17]): 15100 nM; IC50 (K562 [18]): 220 nM; IC50 [19]: > 20000 nM; IC50 (CCRF-CEM [20]): 180 nM; Activity (CCRF-CEM [21]): 1.4% |

From ChEMBL document CHEMBL3124843, “Synthesis, cytostatic, antimicrobial, and anti-HCV activity of 6-substituted 7-(het)aryl-7-deazapurine ribonucleosides” (J Med Chem, 2014)
